The nature of data set [1]: Particle size and ζ-potential by dynamic light scattering. Type of data set: physicochemical. The conditions noted are these: 25 °C. The gist of the method: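 Test-compound-loaded fiber-reinforced phospholipid vesicles were diluted 10-fold in distilled water to avoid scattering artefacts. Size and ζ-potential were then measured by dynamic light scattering on a Zetasizer Nano ZS at 25 °C, with intensity read at a scattering angle of 90.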

The format of data set [2] is in vivo, human. In short, it runs like this: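 Eight healthy men (21–65 y) taking no medicines or vitamins, randomized 1:1, double-blind crossover. After a ≥10 h fast, seated subjects swallowed 500 mg test formulation or 500 mg control (150 mg AA + 350 mg starch) with 240 mL water. Heparinized blood sampled 0.25–24 h post dose, spun 3500 rpm, 4 °C, 10 min; plasma at −20 °C, AA by HPLC; mean ± SD.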

Setting [3] is: male, human, plasma, po, 150 mg.
[4] abbreviates: plasma vitamin C, single oral dose 500 mg (150 mg AA), fasting, mean ± SD.

Like-named read-outs stand apart in the source and are kept apart here.

`O=C1O[C@H]([C@@H](O)CO)C(O)=C1O` [AA, L-ascorbic acid]: in data set [1], the ζ-potential was −20 to 10 mV. Further, in data set [2] (setting [3]), the highest concentration (Cmax) was found to be 12300 ± 3800 ng/mL, the half-life was 3.14 ± 2.01 h and the k el was 8.61e-05 s⁻¹. For the same compound, in data set [2] (setting [4]), the “AUC0–t” value stood at 9.38 ± 4.91 mg·h/dL, the “AUC0–∞” value was 9.66 ± 5.02 mg·h/dL and the Tmax came to 3.56 ± 0.62 h. Further, in data set [2] (single oral dose), the AUC worked out at 9.66 mg/dL and the “AUC0–t” value came out at 9.38 mg/dL.

The values above are taken from article PMC7931380 (ACS Omega, 2021).
